Fluorescence artifact activation data for 86 compounds are collected here from PubChem BioAssay AID504382 (The Scripps Research Institute Molecular Screening Center, 2011).

The structures appear in SMILES notation. In all, about 2,500 compounds went through this assay and about 460 (18%) were called active. These entries were drawn from the full list. Values without a mark were called inactive.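 How the source made its calls: active means mean activation above a cutoff of low control average plus 3 SD from the earlier screen (cut at about 12% in these data); inactive means the rest.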

The assay is described as follows: compound fluorescence interference without thin filaments, confirmation, artefact control for cardiac RTF calcium sensitizer project, biochemical (AID 504382). The note with it: IANBD fluorescence interference counterscreen, buffer, EC20 Ca2+; at 7.2 µM; hits give high values; scaled: EC20 calcium 0, EC100 calcium 100. The essentials:
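Doses – one dose of 7.2 µM, 0.7% DMSO · Buffer or medium – MOPS/KCl/MgCl2/EGTA/NTA/DTT buffer, pH 7.2 · Probe or stimulus – Ca2+ fixed at EC20, 0.472 mM · Measured by – fluorescence intensity, excitation 480 nm, emission 540 nm · Read-out – fluorescence interference versus control range · Timing – 15 min compound exposure at 25 °C · Replication – triplicate wells per compound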
(In general: Counterscreens check selectivity or assay interference.)
Turning to `C=CCNc1nc2c(c(=O)[nH]c(=O)n2C)n1CCCc1ccccc1`, the fluorescence artifact activation is -0.06%.

With `Cc1c(C)c2c(OCC(=O)N3CCC(O)CC3)cc3c(c2oc1=O)CCC(C)(C)O3`, the fluorescence artifact activation was -0.07%.

As for `Cc1ccc(C(=O)N/C(=C/c2ccc(-c3ccc([N+](=O)[O-])cc3)o2)C(=O)NCCCN(C)C)cc1`, the fluorescence artifact activation is 0.29%.

Regarding `COc1ccc(Br)cc1S(=O)(=O)Nc1ncccc1C`, the fluorescence artifact activation is 24.7% (active).

As to `COc1ccc(/C=C2\Oc3cc(OCC(=O)N4CCC(C(=O)O)CC4)ccc3C2=O)c(OC)c1`, the fluorescence artifact activation was 84% (active).

Consider `N#CC1(C#N)C(c2ccccc2)OC23CCCCC2C1(C#N)C(=N)O3` (stereo unspecified), for which the fluorescence artifact activation is 0.04%.

Consider `CCOC(=O)c1c(=O)n(O)c2ccc(OC)cc2[n+]1[O-]`, for which the fluorescence artifact activation was 0.13%.

For the compound `O=C(OCCN1C(=O)c2cccc3c(N4CCOCC4)ccc(c23)C1=O)c1ccc(Cl)cc1`, the fluorescence artifact activation was 1.59%.

With `Cc1ccc(/C=C2/SC(=O)NC2=S)o1`, the fluorescence artifact activation is 6.76%.

Consider `FC(F)(F)c1cccc(-c2nc(COc3ccc(Cl)cc3Cl)no2)c1`, for which the fluorescence artifact activation is 2280% (active).

As for `O=C(NCc1ccc(F)cc1)c1cccc2c1C(=O)c1ccc(N3CCC(Cc4ccccc4)CC3)cc1S2(=O)=O`, the fluorescence artifact activation is 0.01%.

Take `CCC(=O)N1CCC2(CC1)Oc1ccc(Cl)cc1C(=O)C21CC(c2cccnc2)=NO1` (stereo unspecified): the fluorescence artifact activation was 5.01%.

With `CC(=O)c1cccc(-n2c(CCC(=O)O)ccc2-c2ccccc2)c1`, the fluorescence artifact activation was 0.06%.

As to `Cc1cc2cc(C=C(C#N)C#N)c(Cl)nc2cc1C`, the fluorescence artifact activation was -0.03%.

With `COc1ccc(-n2nc3c(N4CCC(C(=O)N5CCC(C)CC5)CC4)nnc(C)c3c2C)cc1`, the fluorescence artifact activation is 0.01%.

With `CCOc1cc(/C=C2\N=C(SC(C)C(N)=O)N(c3ccc(OC(F)F)cc3)C2=O)ccc1O` (stereo unspecified), the fluorescence artifact activation was 3.79%.

As to `c1ccc(CCCN2CCN(c3ccccc3)CC2)cc1`, the fluorescence artifact activation is 0%.

As to `C=C1CCN([C@@H](Cc2ccccc2)C(=O)O)S(=O)(=O)c2ccccc21`, the fluorescence artifact activation was 4.75%.

For the compound `Cc1c(Br)c(C(=O)N2CCc3ccccc32)nn1C`, the fluorescence artifact activation is 0.13%.

With `CCN(CC)c1ccc(/C=c2\sc3nc4ccccc4n3c2=O)c(O)c1`, the fluorescence artifact activation is 3.44%.

As to `CC(C)n1cnc2c(NCc3ccccc3)cc(N[C@H](C)CO)cc21`, the fluorescence artifact activation is -0.08%.

As for `CCCOc1ccc(C2C(C(=O)/C=C/c3ccco3)=C(O)C(=O)N2CCN2CCOCC2)cc1OC` (stereo unspecified), the fluorescence artifact activation is 9.14%.

Consider `Oc1ccc(-c2c(C3=CCCCC3)sc3ccccc23)cc1`, for which the fluorescence artifact activation is 28.2% (active).

As for `O=c1oc2c(CN3CCCCC3)c(O)ccc2cc1-c1nc2ccccc2[nH]1`, the fluorescence artifact activation is 60.5% (active).

As for `O=C(NCc1ccco1)c1cc(-c2cccc(Cl)c2)on1`, the fluorescence artifact activation was 0.3%.

Consider `O=C(/C=C/c1ccccc1[N+](=O)[O-])Nc1cccnc1`, for which the fluorescence artifact activation was 0.87%.

With `CCC(C)NC(=O)C1CC(=O)N(CCc2ccc(F)cc2)C1` (stereo unspecified), the fluorescence artifact activation is 111% (active).

For the compound `Cc1cc2nc(C3CCCN(C(=O)NCc4ccccc4)C3)[nH]c2cc1C` (stereo unspecified), the fluorescence artifact activation was 8.15%.

On to `Cc1ccc(-c2nn(-c3ccccc3)cc2/C=C2\SC(=S)N(CCCCCC(=O)O)C2=O)o1`, for which the fluorescence artifact activation is 3.75%.

Turning to `O=C(NC(=S)NCC1CCCO1)C(c1ccccc1)c1ccccc1` (stereo unspecified), the fluorescence artifact activation is 0.17%.

For the compound `CCN1C(=O)[C@@H]2Cc3c([nH]c4ccccc34)C(c3ccc(OC)cc3)N2C1=S` (stereo partly specified), the fluorescence artifact activation was -0.08%.

With `CC(=O)Nc1ccc(N2C(=O)CSC2c2ccc(F)cc2)cc1` (stereo unspecified), the fluorescence artifact activation was 47.7% (active).

For the compound `CC(=O)N1CCCc2cc(S(=O)(=O)N3CCCC(C(=O)Nc4cccc(C)c4)C3)ccc21` (stereo unspecified), the fluorescence artifact activation was 0.1%.

On to `Nc1c(S(=O)(=O)c2ccccc2)c2nc3ccccc3nc2n1/N=C/c1ccco1`, for which the fluorescence artifact activation was -0.02%.

Turning to `CCN(CC)c1ccc(/C=C/C(=O)C2C(=O)C=C(C)OC2=O)cc1` (stereo unspecified), the fluorescence artifact activation was 0.16%.

On to `Cc1ccc2nc(/C(C#N)=C/c3ccc(-c4ccccc4C(=O)O)o3)[nH]c2c1`, for which the fluorescence artifact activation is 0.32%.

For `Cc1cc(C)n2nc(SCC(=O)N(C)Cc3ccccc3)nc2n1`, the fluorescence artifact activation was -0.05%.

With `Cc1cc(=O)n2nc(N3CCCC3C(=O)Nc3ccc(C(C)C)cc3)sc2n1` (stereo unspecified), the fluorescence artifact activation was 166% (active).

With `Cc1c(O)c(=O)c2ccccc2n1C`, the fluorescence artifact activation is 2.22%.

With `CCc1ccc(/C=N/n2c(C)cc(C)c(C#N)c2=O)cc1`, the fluorescence artifact activation is 0.12%.

For the compound `COc1ccc(N=Nc2nc3cc(Br)c(Br)cc3n2C)c(OC)c1`, the fluorescence artifact activation was 765% (active).

Take `NS(=O)(=O)c1ccc(N2N=C(c3ccccc3)CC2c2ccccc2)cc1` (stereo unspecified): the fluorescence artifact activation is 15.1% (active).

Consider `COc1ccc(-c2csc(N3CCN(c4cc5c(cc4Cl)nc(-c4ccncc4)n5CCOCCO)CC3)n2)cc1`, for which the fluorescence artifact activation is -0.09%.

In the case of `Cc1ccccc1N=Cc1cc2c(cc1O)OC(N)=C(C#N)C2c1ccccc1` (stereo unspecified), the fluorescence artifact activation is 0.04%.

As for `CCn1c(C(C)NC(C)=O)nc2ccccc21` (stereo unspecified), the fluorescence artifact activation is 2.7%.

Consider `O=C1CCNc2ccc(-c3ccccc3)cc21`, for which the fluorescence artifact activation is 0.1%.

Regarding `CCC/C(C#Cc1ccc(N(C)C)cc1)=C1/c2ccccc2C(=O)N1c1ccccc1`, the fluorescence artifact activation was 17.9% (active).

For the compound `O=C1CCC[C@@H]2C[C@@]3(C[C@@H]4CCN1[C@H]24)Nc1cc([N+](=O)[O-])ccc1NC3=NC1CCCCC1`, the fluorescence artifact activation is 10.3%.

Consider `N#CC1=C(N)OC2=C(CC/C2=C\c2ccccc2Cl)C1c1ccccc1Cl` (stereo unspecified), for which the fluorescence artifact activation is 125% (active).

On to `CC(C)(C)c1ccc(C(=O)Nc2cccc3ncccc23)cc1`, for which the fluorescence artifact activation was 0.15%.

With `Cn1cc(Cl)c(-c2nc3ccccc3[nH]2)n1`, the fluorescence artifact activation is 2.42%.

In the case of `Cc1cccc(N2C(=O)c3cccc4c(N(C)CCO)ccc(c34)C2=O)c1`, the fluorescence artifact activation was 0.05%.

As to `COC(=O)c1ccc(CSc2nnc(NCc3ccccc3)s2)o1`, the fluorescence artifact activation was 4.53%.

For the compound `CC(=O)c1cc(NC(=O)c2ccc(C)cc2)c(=O)oc1/C=C/N(C)C`, the fluorescence artifact activation was 15.6% (active).

Turning to `O/C(=C\c1nc2ccccc2[nH]1)c1cccs1`, the fluorescence artifact activation is 0%.

For the compound `O=C(C1=C(O)C(=O)N(c2nccs2)C1c1ccccc1)c1cc2ccccc2o1` (stereo unspecified), the fluorescence artifact activation is -0.02%.

Regarding `CCc1cc(=O)n2c([nH]c3ccccc32)c1C#N`, the fluorescence artifact activation was 0.24%.

With `O=C(Cn1ncc2c3ccccc3n(Cc3cccc(Cl)c3)c2c1=O)NCC1CCCO1` (stereo unspecified), the fluorescence artifact activation is 0.38%.

Take `CC(OC(=O)/C(C#N)=C/c1ccc(N(C)C)cc1)C(=O)N(C)c1ccccc1` (stereo unspecified): the fluorescence artifact activation was 0.19%.

Take `C=CCn1c(=O)/c(=C/c2cc(OC)c(OC)c(OC)c2)s/c1=C(/C#N)c1nc2ccccc2n1C`: the fluorescence artifact activation is 0.02%.

For the compound `Cc1ccc2oc3c(SCc4nc5ccccc5[nH]4)nc(C)nc3c2c1`, the fluorescence artifact activation was 6.37%.

Turning to `CCOC(=O)c1c(C#N)c(SCC(=O)Nc2ccc(OC)cc2)nc2c1CN(CC)CC2`, the fluorescence artifact activation is 25.1% (active).

Turning to `Cc1cc(-c2ccccc2C(=O)NC2CCCCC2)on1`, the fluorescence artifact activation is 0.27%.

With `Cc1cc2c(cc1S(=O)(=O)CCC(=O)NCCc1ccccc1)OCC(=O)N2`, the fluorescence artifact activation is 11.3%.

In the case of `S=C(Nc1cc(Cl)ccc1Oc1ccccc1)N1CCN(c2ccccn2)CC1`, the fluorescence artifact activation was 23.1% (active).

Regarding `c1ccc(-n2ncc(-c3nn[nH]n3)n2)cc1`, the fluorescence artifact activation is 48.8% (active).

Turning to `COC(=O)c1[nH]c2ccc(C)cc2c1NC(=O)C(C)N1CCN(C2CCCCC2)CC1` (stereo unspecified), the fluorescence artifact activation was 0.08%.

For `Cc1nn(-c2ccccc2)c(Cl)c1C(=O)NC1CCCCC1`, the fluorescence artifact activation is 4.56%.

Turning to `Cc1c(N2C(=O)/C(=C\c3ccc(N(C)C)cc3)N(C)C2=S)c(=O)n(-c2ccccc2)n1C`, the fluorescence artifact activation is 0.17%.

For `O=C(COC(=O)C1CCC1)NCc1ccccc1`, the fluorescence artifact activation is 82.9% (active).

For the compound `Cc1cc(C)c(C(N)=O)c(Nc2ccc(F)cc2)n1`, the fluorescence artifact activation is 0.09%.

As to `COc1ccc(OC(C)C(=O)Nc2cccc(OC)c2)cc1` (stereo unspecified), the fluorescence artifact activation is 0.45%.

For `CCOCCCn1c(=NC(=O)c2cccs2)c(C#N)cc2c(=O)n3cccc(C)c3nc21`, the fluorescence artifact activation is 1.11%.

`Cc1noc(C)c1NC(=O)N(C)C[C@H]1Oc2c(NS(=O)(=O)c3cccs3)cccc2C(=O)N([C@H](C)CO)C[C@@H]1C`: the fluorescence artifact activation is -0.07%.

`Cc1ccc(CNC(=O)c2cc(-c3ccccc3)nn2Cc2cc(C)no2)cc1`: the fluorescence artifact activation is 0.08%.

Regarding `CCCCCCc1cc2cc(-c3nnc(-c4ccccc4)o3)c(=O)oc2cc1O`, the fluorescence artifact activation was 0.03%.

Take `CC(C)CCNC(=O)c1ccc2c(SCC(=O)O)c3c(nc2c1)CCC3`: the fluorescence artifact activation was 12.9% (active).

With `Brc1ccc(-c2cn3nc4c(nc3n2)CCCC4)cc1`, the fluorescence artifact activation is 3.81%.

For `COc1[nH]c(/N=C/c2ccccc2)c(C#N)c1C#N`, the fluorescence artifact activation was 0.1%.

In the case of `CC1(C)CCN2CCC(C)(C)c3c(O)ccc1c32`, the fluorescence artifact activation was 11.3%.

As for `C=CCNC(=S)NNC(=O)c1ccc(OCC(C)C)cc1`, the fluorescence artifact activation is 0.28%.

Turning to `C=CCN1C(=O)/C(=C\C=C2\N(C)c3ccccc3C2(C)C)SC1=S`, the fluorescence artifact activation is 0.06%.

For the compound `Cc1cn2c(N)c(C=C3C=C(Cl)C(=O)C(Cl)=C3)c(=O)nc2s1`, the fluorescence artifact activation is 4.46%.

Regarding `S=C(NCCCN1CCOCC1)Nc1ccc(-c2nc3ccccc3[nH]2)cc1`, the fluorescence artifact activation is 0.17%.

`O=c1oc2c(O)cccc2cc1-c1nc2ccccc2[nH]1`: the fluorescence artifact activation was 0.04%.

As for `CNC(=S)N1N=C(c2ccc(Br)cc2)CC1c1ccc(N(C)C)cc1` (stereo unspecified), the fluorescence artifact activation was 5.89%.
